Measurements published in ChEMBL document CHEMBL3745667, “Identification of Noncompetitive Inhibitors of Cytosolic 5'-Nucleotidase II Using a Fragment-Based Approach” (J Med Chem, 2015).

Legend:
[1] = molecular target: T1, Cytosolic purine 5'-nucleotidase (Homo sapiens, UniProt P49902); assay: Inhibition of recombinant N-terminal truncated human cytosolic 5'-nucleotidase-2 assessed as inhibition of inosine 5'-monophosphate hydrolysis at 1 mM by rapid green malachite assay
How it was run: (§1)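 Purified recombinant N-terminally truncated cN-II expressed in E. coli, with IMP as substrate. Released phosphate was read by green malachite colorimetry. Inhibitor was tested at a single level, 0.2 mM or 1 mM. Compounds that are not water-soluble were added in DMSO, not exceeding 2% final.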

RL [2] = assay: Antiproliferative activity against human RL cells after 72 hrs by MTT assay in presence of fludarabine; format: functional, cell-based
[3] = molecular target: T1, Cytosolic purine 5'-nucleotidase; assay: Inhibition of recombinant N-terminal truncated human cytosolic 5'-nucleotidase-2 assessed as inhibition of inosine 5'-monophosphate hydrolysis at 0.2 mM by rapid green malachite assay; how it was run: as §1
[4] = molecular target: T1, Cytosolic purine 5'-nucleotidase; assay: Inhibition of recombinant N-terminal truncated human cytosolic 5'-nucleotidase-2 assessed as inhibition of inosine 5'-monophosphate hydrolysis by steady state kinetics with HPLC quantification
RL [5] = assay: Antiproliferative activity against human RL cells after 72 hrs by MTT assay in presence of cladribine; format: functional, cell-based
RL [6] = assay: Antiproliferative activity against human RL cells after 72 hrs by MTT assay; format: functional, cell-based
How it was run: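 MTT assay on RL human follicular lymphoma cells treated with a range of compound concentrations for 72 h. IC50 calculated with CompuSyn and given as the mean ± SEM of at least three independent experiments.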

RL [7] = assay: Antiproliferative activity against human RL cells after 72 hrs by MTT assay in presence of clofarabine; format: functional, cell-based

T1 sequence (P49902 whole entry, the tested form may be a part): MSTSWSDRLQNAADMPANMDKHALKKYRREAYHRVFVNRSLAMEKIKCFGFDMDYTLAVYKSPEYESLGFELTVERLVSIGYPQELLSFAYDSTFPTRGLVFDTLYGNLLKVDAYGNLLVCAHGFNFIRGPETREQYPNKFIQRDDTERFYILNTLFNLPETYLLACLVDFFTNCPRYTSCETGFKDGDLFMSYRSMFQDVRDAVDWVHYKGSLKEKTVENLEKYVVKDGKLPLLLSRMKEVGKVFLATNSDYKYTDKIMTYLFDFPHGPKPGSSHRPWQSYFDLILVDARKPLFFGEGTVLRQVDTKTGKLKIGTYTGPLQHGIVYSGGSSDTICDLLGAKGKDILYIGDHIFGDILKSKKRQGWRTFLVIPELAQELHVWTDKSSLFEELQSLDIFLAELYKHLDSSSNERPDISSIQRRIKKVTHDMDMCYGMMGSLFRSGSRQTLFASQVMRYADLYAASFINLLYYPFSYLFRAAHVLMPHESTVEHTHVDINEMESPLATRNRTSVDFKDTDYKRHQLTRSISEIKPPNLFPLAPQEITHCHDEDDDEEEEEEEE

SMILES	inhibition [1]	other results
c1ccc(CNc2ncnc3[nH]cnc23)cc1	20%	–
c1ccc(N2CCNCC2)nc1	0.5%	–
OC(c1ccccc1)c1ccccc1	2%	–
O=C1c2ccc(S(=O)(=O)O)cc2C(=O)c2ccc(S(=O)(=O)O)cc21	–	CI95 (RL [2]): 4.2; inhibition [3]: 20%; Ki [4]: 2000 µM; CI95 (RL [5]): 0.4; IC50 (RL [6]): 1040 µM; CI95 (RL [7]): 0.24
O=C(Nc1ncnc2nc[nH]c12)c1ccccc1	28%	–
Oc1ccccc1-c1ccccc1	19%	–
Oc1ccc(-c2ccc(O)cc2)cc1	8%	–
Oc1ccc2ccc(O)cc2c1	40%	–
Nc1[nH]cnc2ncnc1-2	19%	–
Nc1cccc2cnccc12	30%	–
c1ccc(-c2c[nH]cn2)cc1	36%	–
Nc1ccccc1-c1ccccc1	36%	–
OCc1nc2ccccc2[nH]1	11%	–
Nc1nc(Cl)c2nc[nH]c2n1	23%	–
Nc1ccc(-c2ccc(N)c(O)c2)cc1O	23%	–
